Results as given in ChEMBL document CHEMBL4689842, “EUbOPEN Chemogenomics Library wave 1” (2021).

System: U2OS
Assay: Multiplex assay against U2OS
Type: toxicity, cell-based
Conditions: human
How it was run: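 Live cells carried four stains from seeding: Hoechst33342, BioTracker Green Microtubule Cytoskeleton Dye, MitoTracker Red and Annexin V Alexa Fluor 680. They were imaged on a CQ1 microscope at 37°C and 5% CO2 after compound addition. Using CellPathfinder machine-learning gating, cells were split into Hoechst high-intensity objects or normal cells, normal cells into healthy, pyknosed or fragmented nuclei, and pyknosed cells into mitotic or apoptotic; tubulin, mitochondrial-mass and membrane-permeability phenotypes are per cents of healthy-nucleus cells.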

[1] = 12 h, 1 µM, compound concentration 1 uM, replicate 1
[2] = 12 h, 1 µM, compound concentration 1 uM, replicate 2
[3] = 12 h, 10 µM, compound concentration 10 uM, replicate 1
[4] = 12 h, 10 µM, compound concentration 10 uM, replicate 2
[5] = 24 h, 1 µM, compound concentration 1 uM, replicate 1
[6] = 24 h, 1 µM, compound concentration 1 uM, replicate 2
[7] = 24 h, 10 µM, compound concentration 10 uM, replicate 1
[8] = 24 h, 10 µM, compound concentration 10 uM, replicate 2
[9] = 48 h, 1 µM, compound concentration 1 uM, replicate 1
[10] = 48 h, 1 µM, compound concentration 1 uM, replicate 2
[11] = 48 h, 10 µM, compound concentration 10 uM, replicate 1
[12] = 48 h, 10 µM, compound concentration 10 uM, replicate 2

C=CC(=O)Nc1cccc(Sc2nc(Nc3ccc(N4CCN(C)CC4)cc3)ncc2Cl)c1
Population Apoptotic (%) [1]: 99% | Population Fragmented Nuclei (%) [1]: 5% | Population Healthy Nuclei (%) [1]: 3% | Population Hoechst High Intensity Objects (%) [1]: 10% | Population Membrane Permeable-Phenotype (%) [1]: 100% | Population Mitochondria Different-Phenotype (%) [1]: 100% | Population Mitotic Cells (%) [1]: 0% | Population Normal (%) [1]: 89% | Population Pyknosed Nuclei (%) [1]: 91% | Population Tubulin-Different-Phenotype (%) [1]: 100% | Total Cell Count [1]: 197 | Population Apoptotic (%) [2]: 95% | Population Fragmented Nuclei (%) [2]: 16% | Population Healthy Nuclei (%) [2]: 11% | Population Hoechst High Intensity Objects (%) [2]: 14% | Population Mitotic Cells (%) [2]: 5% | Population Normal (%) [2]: 85% | Population Pyknosed Nuclei (%) [2]: 71% | Total Cell Count [2]: 119 | Population Apoptotic (%) [3]: 28% | Population Fragmented Nuclei (%) [3]: 5% | Population Healthy Nuclei (%) [3]: 83% | Population Hoechst High Intensity Objects (%) [3]: 1% | Population Membrane Permeable-Phenotype (%) [3]: 32% | Population Mitochondria Different-Phenotype (%) [3]: 11% | Population Mitotic Cells (%) [3]: 71% | Population Normal (%) [3]: 98% | Population Pyknosed Nuclei (%) [3]: 10% | Population Tubulin-Different-Phenotype (%) [3]: 25% | Total Cell Count [3]: 175 | Population Apoptotic (%) [4]: 44% | Population Fragmented Nuclei (%) [4]: 8% | Population Healthy Nuclei (%) [4]: 82% | Population Hoechst High Intensity Objects (%) [4]: 14% | Population Membrane Permeable-Phenotype (%) [4]: 25% | Population Mitochondria Different-Phenotype (%) [4]: 10% | Population Mitotic Cells (%) [4]: 55% | Population Normal (%) [4]: 85% | Population Pyknosed Nuclei (%) [4]: 8% | Population Tubulin-Different-Phenotype (%) [4]: 33% | Total Cell Count [4]: 115 | Population Apoptotic (%) [5]: 96% | Population Fragmented Nuclei (%) [5]: 10% | Population Hoechst High Intensity Objects (%) [5]: 7% | Population Mitochondria Different-Phenotype (%) [5]: 96% | Population Mitotic Cells (%) [5]: 3% | Population Normal (%) [5]: 92% | Population Pyknosed Nuclei (%) [5]: 50% | Total Cell Count [5]: 237 | Population Apoptotic (%) [6]: 100% | Population Fragmented Nuclei (%) [6]: 21% | Population Healthy Nuclei (%) [6]: 38% | Population Hoechst High Intensity Objects (%) [6]: 15% | Population Membrane Permeable-Phenotype (%) [6]: 100% | Population Mitochondria Different-Phenotype (%) [6]: 100% | Population Mitotic Cells (%) [6]: 0% | Population Normal (%) [6]: 84% | Population Pyknosed Nuclei (%) [6]: 40% | Population Tubulin-Different-Phenotype (%) [6]: 100% | Total Cell Count [6]: 127 | Population Apoptotic (%) [7]: 42% | Population Fragmented Nuclei (%) [7]: 6% | Population Healthy Nuclei (%) [7]: 82% | Population Hoechst High Intensity Objects (%) [7]: 1% | Population Membrane Permeable-Phenotype (%) [7]: 24% | Population Mitochondria Different-Phenotype (%) [7]: 13% | Population Mitotic Cells (%) [7]: 57% | Population Normal (%) [7]: 98% | Population Pyknosed Nuclei (%) [7]: 11% | Population Tubulin-Different-Phenotype (%) [7]: 18% | Total Cell Count [7]: 158 | Population Apoptotic (%) [8]: 72% | Population Fragmented Nuclei (%) [8]: 7% | Population Hoechst High Intensity Objects (%) [8]: 12% | Population Membrane Permeable-Phenotype (%) [8]: 23% | Population Mitochondria Different-Phenotype (%) [8]: 15% | Population Mitotic Cells (%) [8]: 27% | Population Normal (%) [8]: 87% | Population Pyknosed Nuclei (%) [8]: 9% | Population Tubulin-Different-Phenotype (%) [8]: 22% | Total Cell Count [8]: 103

O=C(c1cc2c(cc1F)OC(c1ccc(F)cc1)(c1ccc(Cl)cc1Cl)O2)N1CCOCC1 (configuration not stated)
Population Apoptotic (%) [1]: 57% | Population Fragmented Nuclei (%) [1]: 19% | Population Healthy Nuclei (%) [1]: 67% | Population Hoechst High Intensity Objects (%) [1]: 10% | Population Membrane Permeable-Phenotype (%) [1]: 7% | Population Mitochondria Different-Phenotype (%) [1]: 17% | Population Mitotic Cells (%) [1]: 42% | Population Normal (%) [1]: 89% | Population Pyknosed Nuclei (%) [1]: 13% | Total Cell Count [1]: 120 | Population Apoptotic (%) [2]: 50% | Population Fragmented Nuclei (%) [2]: 18% | Population Healthy Nuclei (%) [2]: 68% | Population Hoechst High Intensity Objects (%) [2]: 7% | Population Membrane Permeable-Phenotype (%) [2]: 9% | Population Mitochondria Different-Phenotype (%) [2]: 12% | Population Mitotic Cells (%) [2]: 50% | Population Normal (%) [2]: 92% | Population Pyknosed Nuclei (%) [2]: 12% | Population Tubulin-Different-Phenotype (%) [2]: 15% | Total Cell Count [2]: 78 | Population Apoptotic (%) [3]: 50% | Population Healthy Nuclei (%) [3]: 67% | Population Hoechst High Intensity Objects (%) [3]: 8% | Population Membrane Permeable-Phenotype (%) [3]: 46% | Population Mitotic Cells (%) [3]: 50% | Population Normal (%) [3]: 91% | Population Pyknosed Nuclei (%) [3]: 21% | Total Cell Count [3]: 116 | Population Apoptotic (%) [4]: 71% | Population Fragmented Nuclei (%) [4]: 10% | Population Healthy Nuclei (%) [4]: 78% | Population Hoechst High Intensity Objects (%) [4]: 4% | Population Membrane Permeable-Phenotype (%) [4]: 47% | Population Mitochondria Different-Phenotype (%) [4]: 96% | Population Mitotic Cells (%) [4]: 28% | Population Normal (%) [4]: 95% | Population Pyknosed Nuclei (%) [4]: 10% | Population Tubulin-Different-Phenotype (%) [4]: 100% | Total Cell Count [4]: 52 | Population Apoptotic (%) [5]: 44% | Population Fragmented Nuclei (%) [5]: 17% | Population Healthy Nuclei (%) [5]: 68% | Population Hoechst High Intensity Objects (%) [5]: 7% | Population Membrane Permeable-Phenotype (%) [5]: 5% | Population Mitochondria Different-Phenotype (%) [5]: 14% | Population Mitotic Cells (%) [5]: 55% | Population Normal (%) [5]: 92% | Population Pyknosed Nuclei (%) [5]: 14% | Population Tubulin-Different-Phenotype (%) [5]: 12% | Total Cell Count [5]: 130 | Population Apoptotic (%) [6]: 33% | Population Fragmented Nuclei (%) [6]: 5% | Population Healthy Nuclei (%) [6]: 88% | Population Hoechst High Intensity Objects (%) [6]: 10% | Population Membrane Permeable-Phenotype (%) [6]: 10% | Population Mitochondria Different-Phenotype (%) [6]: 15% | Population Mitotic Cells (%) [6]: 66% | Population Normal (%) [6]: 89% | Population Pyknosed Nuclei (%) [6]: 5% | Population Tubulin-Different-Phenotype (%) [6]: 21% | Total Cell Count [6]: 85 | Population Apoptotic (%) [7]: 67% | Population Fragmented Nuclei (%) [7]: 16% | Population Healthy Nuclei (%) [7]: 55% | Population Hoechst High Intensity Objects (%) [7]: 8% | Population Membrane Permeable-Phenotype (%) [7]: 48% | Population Mitochondria Different-Phenotype (%) [7]: 98% | Population Mitotic Cells (%) [7]: 32% | Population Normal (%) [7]: 91% | Population Pyknosed Nuclei (%) [7]: 28% | Population Tubulin-Different-Phenotype (%) [7]: 100% | Total Cell Count [7]: 137 | Population Apoptotic (%) [8]: 66% | Population Fragmented Nuclei (%) [8]: 8% | Population Healthy Nuclei (%) [8]: 62% | Population Hoechst High Intensity Objects (%) [8]: 6% | Population Membrane Permeable-Phenotype (%) [8]: 64% | Population Mitochondria Different-Phenotype (%) [8]: 100% | Population Mitotic Cells (%) [8]: 33% | Population Normal (%) [8]: 93% | Population Pyknosed Nuclei (%) [8]: 29% | Total Cell Count [8]: 58 | Population Apoptotic (%) [9]: 62% | Population Fragmented Nuclei (%) [9]: 14% | Population Healthy Nuclei (%) [9]: 75% | Population Hoechst High Intensity Objects (%) [9]: 7% | Population Membrane Permeable-Phenotype (%) [9]: 4% | Population Mitochondria Different-Phenotype (%) [9]: 11% | Population Mitotic Cells (%) [9]: 37% | Population Normal (%) [9]: 92% | Population Pyknosed Nuclei (%) [9]: 9% | Population Tubulin-Different-Phenotype (%) [9]: 9% | Total Cell Count [9]: 127 | Population Apoptotic (%) [10]: 60% | Population Fragmented Nuclei (%) [10]: 8% | Population Healthy Nuclei (%) [10]: 84% | Population Hoechst High Intensity Objects (%) [10]: 4% | Population Membrane Permeable-Phenotype (%) [10]: 6% | Population Mitochondria Different-Phenotype (%) [10]: 13% | Population Mitotic Cells (%) [10]: 40% | Population Normal (%) [10]: 96% | Population Pyknosed Nuclei (%) [10]: 6% | Population Tubulin-Different-Phenotype (%) [10]: 16% | Total Cell Count [10]: 78 | Population Apoptotic (%) [11]: 57% | Population Fragmented Nuclei (%) [11]: 20% | Population Healthy Nuclei (%) [11]: 44% | Population Hoechst High Intensity Objects (%) [11]: 14% | Population Membrane Permeable-Phenotype (%) [11]: 65% | Population Mitochondria Different-Phenotype (%) [11]: 93% | Population Mitotic Cells (%) [11]: 42% | Population Normal (%) [11]: 85% | Population Pyknosed Nuclei (%) [11]: 34% | Population Tubulin-Different-Phenotype (%) [11]: 100% | Total Cell Count [11]: 179 | Population Apoptotic (%) [12]: 71% | Population Fragmented Nuclei (%) [12]: 17% | Population Healthy Nuclei (%) [12]: 50% | Population Hoechst High Intensity Objects (%) [12]: 8% | Population Membrane Permeable-Phenotype (%) [12]: 76% | Population Mitochondria Different-Phenotype (%) [12]: 100% | Population Mitotic Cells (%) [12]: 28% | Population Normal (%) [12]: 91% | Population Pyknosed Nuclei (%) [12]: 31% | Total Cell Count [12]: 75
